High-throughput results as filed in PubChem.
MsrA act – bovine methionine sulfoxide reductase A activation. purified bovine MsrA, absorbance read-out. activation, % at 10.6 µM. actives 0.3% (n = 360,000). AID 602163; in the data active = activation above about 7.5%;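 also: 0% = vehicle and 100% = reference activator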
MsrA inh – inhibitors of bovine MsrA; purified bovine MsrA, absorbance read-out; inhibition, % at 15.5 µM; actives 0.75% (n = 360,000); AID 651718;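 also: 0% = vehicle wells with enzyme and 100% = reference inhibitor wells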
Tb MetRS inh – Trypanosoma brucei MetRS inhibition. purified T. brucei MetRS, ATP depletion, Kinase-Glo luminescence. inhibition, % at 11.9 µM. actives 0.4% (n = 360,000). AID 624268;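 active = inhibition above a per-plate cutoff of the control wells' mean inhibition plus 3 SD, cut at about 5.5% in these data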;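 also: 0% = DMSO wells median and 100% = median of wells with control inhibitor compound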
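Dosing: 11.9 µM single point; system: parasite MetRS enzyme; technique: luminescence of leftover ATP; times: 15 min enzyme-compound preincubation, 2 h reaction, 10 min detection, 25 °C; replicates: each compound tested once; read-out basis: percent inhibition relative to median high and low control wells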
proCasp7 act – counter-screen: procaspase-7 (human) activation. AID 463210. actives 0.093% (n = 330,000). P55210. recombinant procaspase-7, Ac-DEVD-pNA absorbance 405 nm; D23A/D198A/D206A triple mutant, cannot self-cleave; scale: DMSO 0, 5 µM enzyme 100. activation, % at 8.5 µM;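 active = percent activation above the screen-wide mean plus 3 SD, cut at about 25% in these data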
Target sequence (P55210 whole entry D23A/D198A/D206A): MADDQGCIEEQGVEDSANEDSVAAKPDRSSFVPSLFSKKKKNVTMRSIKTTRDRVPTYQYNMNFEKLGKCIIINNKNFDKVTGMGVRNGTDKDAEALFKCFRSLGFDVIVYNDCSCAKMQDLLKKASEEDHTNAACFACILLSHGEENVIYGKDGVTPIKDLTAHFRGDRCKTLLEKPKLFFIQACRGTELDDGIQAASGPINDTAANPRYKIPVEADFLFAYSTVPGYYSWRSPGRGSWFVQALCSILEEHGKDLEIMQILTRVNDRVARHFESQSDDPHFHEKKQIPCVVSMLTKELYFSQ
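buffer or medium = Zinc-free HEPES/NaCl buffer, pH 7.4 | material = Procaspase-7 triple mutant (PC-7 D3A) | input = 2 µM procaspase-7 mutant as dispensed | signal = Epi-absorbance of released pNA at 405 nm, two timepoints | timing = 1 h preincubation, 2 h reaction | replicates = singlicate compound testing | evaluation = % activation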
proCasp3 act – procaspase-3 (human) activation; actives 0.11% (n = 330,000); activation, % at 8.5 µM; AID 463141; P42574; recombinant procaspase-3 D3A, Ac-DEVD-pNA absorbance 405 nm;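 active = activation above the mean of all tested compounds plus 3 SD, cut at about 21% in these data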;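 also: 0% = DMSO alone and 100% = DMSO wells spiked with extra 5 µM PC-3 D3A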
Target sequence (P42574 whole entry D9A/D28A/D175A): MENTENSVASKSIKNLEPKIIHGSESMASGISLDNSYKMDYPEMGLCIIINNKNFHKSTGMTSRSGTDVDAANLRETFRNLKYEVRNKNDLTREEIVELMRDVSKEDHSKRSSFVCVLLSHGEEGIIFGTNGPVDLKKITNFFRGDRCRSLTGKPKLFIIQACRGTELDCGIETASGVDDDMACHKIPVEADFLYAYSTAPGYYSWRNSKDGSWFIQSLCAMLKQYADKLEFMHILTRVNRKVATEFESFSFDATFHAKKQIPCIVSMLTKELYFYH
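Assay system – Procaspase-3 D3A mutant · Benchmarks – DMSO low control, extra-enzyme high control · Technique – 405 nm absorbance of p-nitroaniline, reads at 0 and 120 min · Doses – 8.5 µM nominal · Measure – % activation between DMSO and enzyme-spiked controls · Also added – Ac-DEVD-pNA chromogenic peptide substrate · Schedule – 1 h compound preincubation, 2 h substrate hydrolysis at 25 °C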
MsrA conf – confirmation of bovine MsrA inhibitors; shares compounds with MsrA inh; purified bovine MsrA, absorbance read-out; inhibition, % at 15.5 µM; actives 41% (n = 2,300); AID 651822;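 also: coupled to thioredoxin reductase with NADPH and selenocystamine and DMSO as substrate; 0% = vehicle only and 100% = full effect of reference inhibitor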
Active calls of the source: *; . = no result given. Shown are actives, neighbours in structure and some others; about 1.5% of the full set was active somewhere. Rule as the data show it, unless noted: active = inhibition above about 4.5%; inactive = the rest.

SMILES	MsrA act	MsrA inh	Tb MetRS inh	proCasp7 act	proCasp3 act	MsrA conf
Cc1cc(=O)oc(C)c1C(=O)NCCNC(=O)c1c(C)cc(=O)oc1C	5	1	0	6	2	.
COc1ccc2cc(C(=O)N/N=C/c3cc(OC)c(OC)c(OC)c3)[nH]c2c1	-8	5.8*	0	-3	1	6.4*
O=C(CC(=O)c1ccccc1)c1ccccc1	-6	1	0	.	.	.
CN(CC(=O)Nc1ccc(Cl)c(C(F)(F)F)c1)C(=O)C1CCC1	1	-1	0	6	-8	.
Cc1ccn2c(C(=O)N/N=C/c3ccc(Cl)cc3)c(C)nc2c1	-4	0	0	.	.	.
Cc1ccc(C)c(Nc2c([N+](=O)[O-])cc(C(=O)N3CC(=O)Nc4ccccc43)cc2[N+](=O)[O-])c1	-1	12*	0	1	2	9.9*
COC(=O)/C=C1/S/C(=N/NC(=O)c2ccccc2C)NC1=O	-2	6.7*	0	9	-7	3
COc1ccc([N+](=O)[O-])cc1NC(=O)COC(C)=O	-4	2	1	0	13	.
CC(=O)C1=C(C)N(Cc2ccc(F)cc2)C(=S)NC1c1cccc(Br)c1 (centres undefined)	.	0	.	.	.	.
CSc1n[nH]c(-c2cccs2)n1	.	-1	.	.	.	.
Cc1ccc(C2=N/C(=C\N(C)C)C(=O)O2)cc1	-7	5.2*	-1	-2	-6	5.5*
Cc1cc(C)cc([C@H]2C[C@]34CN(C(=O)OC(C)(C)C)S(=O)(=O)[C@H]3C[C@H]2O4)c1	.	0	.	.	.	.
Clc1cccc(CN2CCN(c3ncc(Cc4ccccc4)cn3)CC2)c1Cl	.	-1	.	.	.	.
CCCCNC(=S)N(C)/N=C/c1ccc(OCC(=O)Nc2ccc(OC)cc2)c(OC)c1	-11	6.5*	-2	-1	11	3
Oc1ccc(/C=N/NC(=S)N/N=C/c2ccc(O)cc2)cc1	4	6.4*	0	-19	-9	7.2*
COc1ccc(/C=C/C(=O)c2ccc[nH]2)cc1OC	-11	5.4*	-1	-16	-5	4
COc1ccc(/C=C/C(=O)Nc2ccc(C(N)=O)cc2)cc1OC	-5	5.0*	-1	3	0	5.0*
Cc1ccc(S(=O)(=O)/N=C2\C=C(Nc3ccc(O)cc3)C(=O)c3ccccc32)cc1	2	.	0	-2	-2	.
O=C(CCS(=O)(=O)c1ccc(Br)cc1)Nc1ccc2c(c1)OCO2	-10	-1	0	-2	-4	.
CC1CCN(C(=O)c2ncn3c2C(=O)NC[C@H]3C)CC1	.	2	.	.	.	.
OCC[C@@H]1C[C@H](O)[C@@H](O)[C@@]2(OCCc3cc(C(F)(F)F)ccc32)O1	.	0	.	.	.	.
COc1ccc2nc(NC(=S)N(C)C)sc2c1	-3	6.3*	0	-25	-11	4
CC(C)NC(=O)C1(C)CSCC(=O)N1Cc1cccc(C(F)(F)F)c1 (centres undefined)	.	0	0	.	.	.
CN1CCCCC(NC(=O)c2cccc([N+](=O)[O-])c2)C1=O (centres undefined)	.	0	.	.	.	.
N#Cc1cc([N+](=O)[O-])ccc1N1CCCC1	-2	11*	3	-20	-14	5.0*
SMILES	MsrA act	MsrA inh	Tb MetRS inh	proCasp7 act	proCasp3 act	MsrA conf
CCCCCc1c(-c2cccc(F)c2)ncn1CCc1ccccc1OC	-2	2	0	.	.	.
O=C(C(=O)N1CCC(CNS(=O)(=O)c2ccccc2)CC1)c1cc2ccccc2o1	.	2	.	.	.	.
Cc1nn(-c2ccccc2)c(N)c1N=Nc1ccc2ccccc2c1	-1	0	0	-12	2	.
O=C(/C=C/c1ccccc1)NC(=O)c1ccccc1O	-4	1	3	13	0	.
O=C(NN=Cc1c(F)c(F)c(F)c(F)c1F)c1ccc(NS(=O)(=O)c2cccs2)cc1	1	3	0	9	-3	.
COC(=O)C1=C(C)N(Cc2ccc(C(F)(F)F)cc2)C(=NCc2cccc(C(F)(F)F)c2)NC1c1ccccc1C(F)(F)F (centres undefined)	.	-1	.	.	.	.
COc1cc2c(cc1OC)-c1cc(Nc3ccccc3)nc(=O)n1CC2	-3	5.1*	0	0	-4	3
Cc1ccc(S(=O)(=O)N2CC3C(=O)C[C@@H](c4ccccc4)N(S(=O)(=O)c4ccccc4Cl)C3CC2c2ccccc2)cc1 (some centres undefined)	.	0	0	.	.	.
CCCCS(=O)(=O)N1CCCc2nc(-c3ccccc3)ccc21	.	0	.	.	.	.
COC(=O)c1c(C(=O)OC)c(-c2ccc(F)cc2)n2c1CSC2	-3	5.6*	0	1	-5	2
CCn1cc(/C=C(\NC(=O)c2cc(OC)c(OC)c(OC)c2)C(=O)NCCCN2CCOCC2)c2ccccc21	-2	2	0	0	1	.
COC(=O)CSC1=C(C#N)C(=O)NC2(CCCCC2)S1	-17	5.7*	-1	-10	-9	4
COc1ccc(C#Cc2c(-c3ccccc3OC)oc3ccccc23)cc1	.	0	.	.	.	.
COc1cc(/C=N\NC(=O)c2c(C)nc3cc(C)ccn23)ccc1O	-11	7.1*	-1	-4	2	6.4*
COC(=O)c1c(NC(C)=O)sc2c1CCCC2	-4	1	0	-8	-15	.
COC(=O)CN1C(=S)N(c2ccc(OC)cc2)C(=O)C1CC(=O)Nc1ccc(F)cc1 (centres undefined)	-1	0	1	6	8	.
N#C/C(=C/c1cccs1)c1ccccn1	-5	5.1*	0	0	-2	5.4*
Cn1cc(C(=O)N/N=C/C=C/c2ccccc2)ccc1=O	-4	9.7*	0	11	6	5.1*
COc1cc(/C=C2\NC(=S)NC2=O)ccc1OCc1cccc(C(=O)O)c1	-8	5.4*	-1	6	1	4
COc1ccc2c(c1)-c1c(sn(-c3ccccc3)c1=S)C(C)(C)N2	-6	4.7*	-1	6	1	1
Cc1ccc(NC(=O)C2CCCO2)cc1[N+](=O)[O-] (centres undefined)	-4	39*	-1	-4	4	8.4*
COc1ccc(-c2cc3ccc(OC(C)C(=O)O)cc3oc2=O)cc1 (centres undefined)	-7	5.7*	0	.	.	4
CCN(CC)c1ccc(-c2nc3cnccc3n2C)cc1	-6	5.4*	-1	-13	-14	3
COc1ccc2[nH]c(C(=O)N/N=C/c3ccc(O)cc3O)cc2c1	-4	6.3*	4	.	.	4
CSc1nc2sc3c(c2c(=O)n1C)CCCC3	-2	-2	0	6	6	.
